# Results published in ChEMBL document CHEMBL1136733, “Pyrrolopyrazinedione-based inhibitors of human hormone-sensitive lipase” (J Med Chem, 2003).
# Columns and labels:
# [1] = biological target: T1, Hormone-sensitive lipase (Homo sapiens, UniProt Q05469); experiment: Inhibitory activity against Human Hormone-sensitive lipase (HSL) expressed in the baculovirus was determined by HSL [14 C] cholesteryl oleate assay
# T1 sequence (Q05469 whole entry): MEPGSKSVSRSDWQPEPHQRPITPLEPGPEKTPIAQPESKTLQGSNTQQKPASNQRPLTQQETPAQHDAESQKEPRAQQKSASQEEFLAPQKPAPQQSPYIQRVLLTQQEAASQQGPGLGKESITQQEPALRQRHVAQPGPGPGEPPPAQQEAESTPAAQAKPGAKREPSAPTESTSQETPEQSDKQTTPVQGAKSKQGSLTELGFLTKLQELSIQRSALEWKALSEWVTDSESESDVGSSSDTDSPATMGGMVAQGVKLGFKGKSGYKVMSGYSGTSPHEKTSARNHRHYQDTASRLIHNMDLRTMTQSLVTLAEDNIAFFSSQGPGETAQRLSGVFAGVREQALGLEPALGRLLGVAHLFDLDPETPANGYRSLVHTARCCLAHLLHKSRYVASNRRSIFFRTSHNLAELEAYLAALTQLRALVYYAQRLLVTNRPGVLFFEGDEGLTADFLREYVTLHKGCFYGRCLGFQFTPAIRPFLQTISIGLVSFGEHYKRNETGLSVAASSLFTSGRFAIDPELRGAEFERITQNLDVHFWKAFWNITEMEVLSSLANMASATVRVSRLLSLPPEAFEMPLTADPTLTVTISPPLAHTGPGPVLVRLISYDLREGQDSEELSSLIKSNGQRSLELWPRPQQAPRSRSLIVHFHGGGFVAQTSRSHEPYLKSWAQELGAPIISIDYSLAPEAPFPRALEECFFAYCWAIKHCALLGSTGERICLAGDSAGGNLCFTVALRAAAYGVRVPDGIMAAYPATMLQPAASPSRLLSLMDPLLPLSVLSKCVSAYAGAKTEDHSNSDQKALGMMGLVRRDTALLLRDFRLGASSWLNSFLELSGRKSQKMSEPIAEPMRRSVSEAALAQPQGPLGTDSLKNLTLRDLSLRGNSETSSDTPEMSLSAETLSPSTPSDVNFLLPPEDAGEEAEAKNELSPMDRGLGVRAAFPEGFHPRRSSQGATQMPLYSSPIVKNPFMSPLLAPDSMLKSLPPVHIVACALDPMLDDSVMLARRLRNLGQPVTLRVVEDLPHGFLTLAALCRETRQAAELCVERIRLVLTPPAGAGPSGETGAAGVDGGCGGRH
# How it was run: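 Recombinant human HSL from Sf9/baculovirus expression, Ni-NTA purified. Substrate was a [14C]cholesteryl oleate emulsion. IC50 derived from 8-point concentration curves run in triplicate.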
# [2] = biological target: T1, Hormone-sensitive lipase; experiment: Inhibitory activity against human hormone-sensitive lipase (HSL) expressed in the baculovirus was determined by p-nitrophenyl butyrate (PNPB) assay
# How it was run: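 Recombinant human HSL (His-tagged, Sf9/baculovirus, Ni-NTA purified), 10 ng per reaction in 20 mM KPO4 pH 7.4, 1 mM EDTA, 0.1% Triton X-100, 5 mM p-nitrophenyl butyrate, 5% DMSO. Incubated 1 h at 27 °C, absorbance read at 400 nm. Full 8-point IC50 curves run in triplicate.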
smiles,measurement,setting,value
COC(=O)C1CC2(COCc3ccccc3)C(=O)N(CCCCc3ccccc3)CC(=O)N2C1c1ccco1 (configuration not stated),IC50,[1],260 nM
same,IC50,[2],210 nM
